From PubChem
Rows were chosen to be rich in hits. Some 4% of all compounds tested hit in one or more screens of this group.
KCC2 mod = KCC2 cotransporter modulators, thallium flux, primary screen, cell-based, HEK293 KCC2, FluoZin-2 fluorescence, MLSMR. Solute carrier family 12 member 5 (Homo sapiens), Q9H2X9. KCC2 cells, thallium flux FluoZin-2 fluorescence. B-score of Tl+ flux slope (higher = more flux/activation; lower = inhibition) at 10 µM. actives 2.2% (n = 190,000);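 active = thallium flux slope and its plate-corrected score both differing from the plate sample mean at a set confidence after two filtering rounds, in either direction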;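 also: slope of fluorescence scaled to starting intensity during 10 to 20 s after thallium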
Target sequence (Q9H2X9 whole entry, looked up): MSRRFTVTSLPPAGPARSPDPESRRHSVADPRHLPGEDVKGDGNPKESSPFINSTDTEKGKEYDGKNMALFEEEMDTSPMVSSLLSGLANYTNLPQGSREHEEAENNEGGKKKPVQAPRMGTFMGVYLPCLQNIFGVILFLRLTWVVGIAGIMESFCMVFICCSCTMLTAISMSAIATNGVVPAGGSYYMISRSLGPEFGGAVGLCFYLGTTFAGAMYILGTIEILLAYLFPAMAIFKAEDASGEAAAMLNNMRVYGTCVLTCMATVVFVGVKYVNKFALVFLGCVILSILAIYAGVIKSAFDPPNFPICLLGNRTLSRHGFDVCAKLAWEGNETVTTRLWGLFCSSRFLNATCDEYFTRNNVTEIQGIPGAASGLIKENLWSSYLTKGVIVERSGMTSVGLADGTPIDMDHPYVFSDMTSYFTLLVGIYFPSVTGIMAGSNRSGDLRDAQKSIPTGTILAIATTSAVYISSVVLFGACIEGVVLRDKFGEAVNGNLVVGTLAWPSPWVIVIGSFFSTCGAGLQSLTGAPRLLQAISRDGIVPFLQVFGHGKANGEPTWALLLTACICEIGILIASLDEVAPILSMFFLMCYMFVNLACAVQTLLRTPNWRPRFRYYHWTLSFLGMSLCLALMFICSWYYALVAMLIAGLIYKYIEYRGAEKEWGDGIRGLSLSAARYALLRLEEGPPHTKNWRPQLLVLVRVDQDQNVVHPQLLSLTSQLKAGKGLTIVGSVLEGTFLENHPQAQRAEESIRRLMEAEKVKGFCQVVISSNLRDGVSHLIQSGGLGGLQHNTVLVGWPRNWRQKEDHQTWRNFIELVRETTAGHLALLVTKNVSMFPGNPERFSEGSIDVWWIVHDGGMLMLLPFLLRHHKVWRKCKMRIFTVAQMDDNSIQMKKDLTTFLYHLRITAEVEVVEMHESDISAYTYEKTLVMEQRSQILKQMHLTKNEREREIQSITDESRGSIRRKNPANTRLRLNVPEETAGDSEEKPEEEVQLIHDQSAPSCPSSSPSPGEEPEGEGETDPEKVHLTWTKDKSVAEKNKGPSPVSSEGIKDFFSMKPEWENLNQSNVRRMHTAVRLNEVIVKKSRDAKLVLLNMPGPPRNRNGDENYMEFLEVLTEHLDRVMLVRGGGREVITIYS
MT stabilize HCS = microtubule stabilizers in HeLa cells, primary screen, imaging, high-content imaging; actives 0.83% (n = 200,000); HeLa tubulin immunostaining HCS, 24 h; share of cells brighter than vehicle mean+2SD; AID 2205, 2009; % tubulin-high responders, % at 10 µM;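 active = plate Z-score above 3 for both tubulin-high and condensed-nucleus cell shares, with cell loss under 80%, at 10 µM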;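 also: anti alpha tubulin signal scored within the nucleus-defined area of each cell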
b-catenin transl = modulators of beta-catenin nuclear translocation, primary screen, imaging, HeLa cells, immunofluorescence, high-content; AID 1665, 2009; actives 0.3% (n = 190,000); nuclear translocation activity, % at 5 µM;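 active = nuclear translocation activity above 50% at 5 µM, with a well cell count of 50 or more; inconclusive = wells under 50 cells across six images, flagged as toxic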;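 also: per-cell ratio of nuclear to cytoplasmic median beta-catenin stain intensity; plate controls were DMSO negative control for no effect and GSK-3 inhibitor IX positive control for full effect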
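assay system = human HeLa cells, endogenous beta-catenin | times = compound treatment 24 h, 37°C, 5% CO2 | detection = Anti-beta-catenin immunofluorescence on PFA-fixed, Triton-permeabilized cells, DAPI nuclei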
Pf gametocyte = late stage P. falciparum gametocyte viability inhibitors, primary screen, ATP luminescence, HTS | P. falciparum stage V gametocytes, 24 h | actives 0.065% (n = 150,000) | AID 743093, 2013 | inhibition, % at 10.9 µM;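 active = inhibition above the mean plus 3 SD of compounds within the control limits, set per campaign, cut at about 38% in these data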;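 also: 0% = DMSO wells and 100% = medium only without gametocytes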
WT yeast gro inh = growth inhibition of WT strain, primary screen, mitochondrial fusion inhibitor project, WT and mutant strains, chemical genetic; inhibition, % at 10 µM; mitochondrial fusion phenotypic screen; actives 2.1% (n = 190,000); AID 1362, 2008; in the data active = inhibition above about 58%; tested in S. cerevisiae
KCC2 secondary = KCC2 modulators in sodium-free buffer, confirmation, cell-based, HEK293 KCC2, thallium flux, secondary assay; shares compounds with KCC2 mod; FluoZin2 fluorescence; stronger effect = higher value; normalised thallium flux (F/F0 slope) at 10 µM; actives 15% (n = 3,700); AID 1713, 2009;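 active = thallium flux slope above the same plate's solvent-only control mean plus 3 SD; inconclusive = the two replicate wells disagree; inactive = no significant difference from solvent-only control wells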
KCC2 bumet counter = thallium flux persisting under bumetanide in KCC2 cells, confirmation, counter-screen for KCC2 modulator project, cell-based, HEK293 KCC2, FluoZin2, secondary assay 3. shares compounds with KCC2 mod. HEK293-KCC2 + bumetanide/ouabain; stronger effect = higher value. normalized thallium flux at 10 µM. actives 49% (n = 3,700). AID 1714, 2009;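 active = thallium entry rate above the same plate's blocked-transporter control wells by more than 3 SD; inconclusive = the two repeat wells disagree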;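 also: raw slope of fluorescence over initial fluorescence between 10 and 20 s after thallium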
KCC2 sec2 = KCC2 modulators without ouabain present, confirmation, cell-based, HEK293 KCC2, thallium flux, FluoZin2, secondary assay 2; shares compounds with KCC2 mod; actives 23% (n = 3,700); AID 1715, 2009; thallium flux FluoZin2 fluorescence; actives lie on both sides; F/F0 rise rate, 10–20 s post-thallium; normalized thallium flux at 10 µM;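 active = thallium flux slope more than 3 SD above or below the plate's solvent-only control mean, mostly below; inconclusive = the two repeat wells disagreed; inactive = no significant shift from solvent-only controls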;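 also: raw slope with 0.1% DMSO as baseline and bumetanide as block control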
HEK counter1 = thallium flux modulation in parental HEK cells, confirmation, counter-screen for KCC2 modulator project, cell-based, counterscreen 1. actives 46% (n = 3,700). shares compounds with KCC2 mod. HEK293 parental cells, thallium flux FluoZin2, ouabain; baseline-ratio fluorescence slope, 10–20 s after thallium. thallium flux rate (normalised fluorescence) at 10 µM;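 active = thallium flux rate significantly above the same plate's solvent-only control wells, beyond their mean plus 3 SD; inconclusive = the two replicate wells gave conflicting results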
KCC2 retest ouab = KCC2 inhibitors and activators, ouabain retest, confirmation, HEK-KCC2 cells; shares compounds with KCC2 mod; raw Tl+ flux slope (below DMSO = inhibition, above = activation) at 10 µM; HEK293-KCC2, thallium flux FluoZin2 fluorescence; bidirectional: low = inhibitor, high = activator; actives 48% (n = 3,700);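 active = thallium flux slope beyond 3 SD from same-plate DMSO control mean in most replicates, usually higher, sometimes lower; inconclusive = repeat tests gave conflicting results; inactive = no significant difference from controls in most replicates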;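 also: slope of initial-normalized fluorescence between seconds 10 and 20 after thallium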
HEK293 Tl flux2 = native HEK Tl+ uptake effects, second counter-screen – HEK cells, counterscreen 2, counter-screen for KCC2 modulator project, confirmation; AID 1718, 2009; actives 33% (n = 3,700); shares compounds with KCC2 mod; thallium flux slope at 10 µM; HEK293 parental, thallium flux FluoZin-2 fluorescence slope;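 active = thallium flux slope above the same plate's solvent-control mean plus 3 SD in both duplicate wells; inconclusive = duplicate wells that disagreed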;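 also: run without ouabain in cells lacking the KCC2 cotransporter; slope of fluorescence scaled to its starting value between 10 and 20 s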
* hit, by the source's call; i = inactive; ? = inconclusive; · = no result shown.

SMILES	KCC2 mod	MT stabilize HCS	b-catenin transl	Pf gametocyte	WT yeast gro inh	KCC2 secondary	KCC2 bumet counter	KCC2 sec2	HEK counter1	KCC2 retest ouab	HEK293 Tl flux2
CCN(CC)c1ccc(S(=O)(=O)N2CCOCC2)cc1NC(=O)CNCc1ccccc1	-5.6*	·	0	-26	·	0.0068	0.005	0.029	0.0062	?	0.0093
CN(C)CCCN(C(=O)CCOc1ccccc1)c1nc2c(F)cccc2s1	-0.073	4	-3	1	11	·	·	·	·	·	·
Cc1oc2cc(O)cc(C)c2c(=O)c1-c1cnn(-c2ccccc2)c1	-1.9	3	0	-7	0	0.0084	0.006	0.034	0.0038	0.018	0.011
Cc1nc(SCC(=O)O)c2oc3ccccc3c2n1	-0.46	2	·	-24	-2	·	·	·	·	·	·
O=C(Nc1ccc(S(=O)(=O)N2CCOCC2)cc1)c1ccc(Cl)c([N+](=O)[O-])c1	·	·	·	1	·	·	·	·	·	·	·
Cc1cc(NC(=O)CSc2nc(C(C)C)nc3sc(C)c(C)c23)no1	9.3*	2	-4	6	-5	?	0.034*	0.038	0.017*	?	0.012*
Cc1sc2nc(CN(C(=O)c3cccs3)C3CCCC3)[nH]c(=O)c2c1C	-0.99	3	-6	·	7	·	·	·	·	·	·
CCCOc1ccc(C(=O)NC(=S)NNC(=O)c2c(-c3ccccc3)noc2C)cc1	62*	·	0	0	·	0.021*	0.065*	?	0.045*	0.04*	0.04*
CCc1cc2cccc(C)c2nc1SCC(=O)NNC(=O)c1ccco1	·	3	0	·	12	0.0096	0.01*	0.032	0.011*	0.021	0.011
CC(C)(C)OC(=O)N[C@@H](Cc1c[nH]c2ccccc12)c1nnc(SCC(N)=O)o1	-3.6	2	-3	-15	27	·	·	·	·	·	·
CSc1nc(N2CCOCC2)nc2ccc(C)cc12	·	·	·	-27	·	·	·	·	·	·	·
Cc1cc(C)n2c(=O)c3ccc(Cl)cc3nc2c1C#N	-1.3	3	-2	-26	53	·	·	·	·	·	·
CCOCCn1c(CN2CCN(CC)CC2)nc2c1c(=O)n(C)c(=O)n2C	6.3*	5	-1	·	6	0.0097	0.007	0.037	0.0077	0.023	0.011
Cc1ccc(/C=C(/C#N)C(=O)NC(C)c2ccccc2)o1 (stereo not given)	-0.047	3	·	14	3	·	·	·	·	·	·
O=c1c2ccc(Cl)cc2nc(-c2ccc([N+](=O)[O-])cc2)n1O	57*	3	-2	4	35	0.012*	0.092*	0.059*	0.065*	0.079*	0.042*
CC12CCC(C(=O)Nc3ccc(Br)cn3)(OC1=O)C2(C)C (stereo not given)	0.44	·	-4	12	·	·	·	·	·	·	·
COC(=O)c1c(NC(=O)c2ccc(C)cc2)sc(Cc2ccccc2)c1C	·	3	-1	·	0	·	·	·	·	·	·
Cc1nn(-c2ccc(F)cc2)c(C)c1NS(=O)(=O)c1ccc(Cl)cc1	-4.6*	3	·	·	15	0.0057	0.0049	0.022*	0.0068	?	0.01
Cn1cccc1/C=N/N1CCN(c2ccccc2)CC1	-0.86	4	2	1	-17	·	·	·	·	·	·
CN1/C(=C\C(=S)NC(=O)c2cccc(Br)c2)C(C)(C)c2ccccc21	4.6*	6	-3	·	65*	0.01	0.014*	0.035	?	?	0.012
Cc1cc2nc(-c3ccc(SCc4ccccn4)nc3)[nH]c2cc1C	-0.83	3	20	10	-6	·	·	·	·	·	·
Cc1cc(NC(=O)CSc2nnc(-c3c[nH]c4ccccc34)n2C)no1	-0.48	1	4	·	-6	·	·	·	·	·	·
CCOc1ccc(C2=Nn3c(nnc3-c3ccccn3)SC2)cc1	-0.76	6	1	-4	-9	0.01	0.0062	0.034	0.0064	0.022	0.01
CC(C)C1Cc2c(sc(NC(=S)NC(=O)c3ccccc3)c2C#N)CO1 (stereo not given)	1.1	6	0	1	10	·	·	·	·	·	·
Cc1csc(NC(=O)CSc2nnc(-c3cccs3)n2C)n1	-3*	4	-1	·	9	0.0078	0.0064	0.032	0.0068	0.02	0.011
SMILES	KCC2 mod	MT stabilize HCS	b-catenin transl	Pf gametocyte	WT yeast gro inh	KCC2 secondary	KCC2 bumet counter	KCC2 sec2	HEK counter1	KCC2 retest ouab	HEK293 Tl flux2
Cn1nc(-c2ccc(N3CCOCC3)c(NS(=O)(=O)c3ccc(Cl)cc3)c2)c2ccccc2c1=O	5.8*	4	0	·	6	0.0097	0.0059	0.032	0.0083	0.019	0.011
Cc1c(Cl)cccc1Nc1ccccc1C(=O)O	4.6*	4	2	·	-14	?	0.024*	0.032	0.013*	?	0.011
COc1ccc(-c2[nH]ncc2CN2CCC(OCc3ccccn3)CC2)c(F)c1	0.26	·	0	-22	·	·	·	·	·	·	·
COC(=O)CNc1nc(Cl)nc(Nc2ccc(C)cc2)n1	-0.59	2	-3	·	-3	·	·	·	·	·	·
O=C(N/N=C/c1ccc([N+](=O)[O-])o1)c1sc2ccccc2c1Cl	17*	·	2	6	·	0.018*	0.1*	0.033	0.019*	0.054*	0.012*
OCC[C@H]1C[C@@H](O)[C@H](O)[C@@]2(Cc3ccccc3O2)O1	·	·	·	1	·	·	·	·	·	·	·
C=CCC[C@@H](Cc1ccc(F)cc1)C(=O)OC[C@@H]1CCCN1C(=O)[C@@H](CC=C)CC(=O)N[C@@H](CO)Cc1ccccc1	·	·	·	5	·	·	·	·	·	·	·
Cc1[nH]n(-c2ccc(Cl)cc2)c(=O)c1C(=O)c1ccccc1	8.1*	2	0	·	10	0.0065	0.02*	0.032	0.016*	0.027*	0.019*
Cc1cc(C)nc(NC(=S)NC(=O)c2ccccc2)n1	·	·	·	1	·	·	·	·	·	·	·
CC(=O)c1cc(C#N)c(N2CCCC2)nc1C	1.1	4	6	·	-2	·	·	·	·	·	·
